# Data from ChEMBL document CHEMBL1687712, “Antiviral effects of lamivudine, emtricitabine, adefovir dipivoxil, and tenofovir disoproxil fumarate administered orally alone and in combination to woodchucks with chronic woodchuck hepatitis virus infection” (Antimicrob Agents Chemother, 2008).
# Calls of active or inactive are those of the source. The calls are words filed in the database; no cut-off is given here.
# Tests used:
# [1] = test system: Woodchuck hepatitis virus; assay: Antiviral activity against Woodchuck hepatitis virus infected in woodchuck assessed as reduction of viral DNA replicative intermediate level per ug of total cell DNA at 15 mg/kg, po qd measured on 36th week on 48 weeks study (reference value: 1132 +/- 738 pg); format: functional
# Procedure, shortened: (§1)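 Chronic WHV-carrier woodchucks, 5 per group, 15 mg/kg/day oral once daily for 48 weeks in liquid diet. Needle liver biopsies were snap-frozen in liquid nitrogen and stored at −70°C. Hepatic WHV DNA replicative intermediates were quantified by Southern blot (pg/μg total cell DNA) and WHV RNA by Northern blot; group means ± SD were compared with pretreatment and placebo.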
# [2] = test system: Woodchuck hepatitis virus; assay: Antiviral activity against Woodchuck hepatitis virus infected in woodchuck assessed as reduction of viral DNA replicative intermediate level per ug of total cell DNA at 15 mg/kg, po qd measured on 12th week on 48 weeks study (reference value: 1495 +/- 890 pg); format: functional; procedure, shortened: as §1
# [3] = test system: Woodchuck hepatitis virus; assay: Antiviral activity against Woodchuck hepatitis virus infected in woodchuck assessed as frequency of hepatocytes expressing viral antigen at 15 mg/kg, po qd measured on 12th week on 48 weeks study; format: functional, Hepatocyte
# Procedure, shortened: (§2)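 Chronic WHV-carrier woodchucks, 5 per group, given 15 mg/kg/day orally once daily for 48 weeks in liquid diet; placebo is diet alone. Liver biopsies at pretreatment, weeks 12, 36, 48 and 12 weeks after withdrawal. Cytoplasmic WHsAg staining scored 0–4: 1 ≤1%, 2 ≤2%, 3 ≤5%, 4 ≥10% of hepatocytes.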
# [4] = test system: Woodchuck hepatitis virus; assay: Antiviral activity against Woodchuck hepatitis virus infected in woodchuck assessed as frequency of hepatocytes expressing viral antigen at 15 mg/kg, po qd for 48 weeks measured on 60th week; format: functional, Hepatocyte; procedure, shortened: as §2
# [5] = test system: Woodchuck hepatitis virus; assay: Antiviral activity against Woodchuck hepatitis virus infected in woodchuck assessed as absent of lesion in portal hepatitis at 15 mg/kg, po qd measured on 12th week on 48 weeks study; format: functional, organism-based; design: dose 15 mg/kg
# Procedure, shortened: (§3)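 Adult chronic WHV-carrier woodchucks (neonatally inoculated), 5 per group, given drug once daily by dose syringe in semisynthetic liquid diet, for 48 weeks; placebo got diet alone. Ultrasound-guided needle liver biopsies under ketamine/xylazine anesthesia at pretreatment, weeks 12, 36, 48 and 12 weeks post-withdrawal. Biopsies were formalin-fixed, paraffin-embedded and H&E stained. Portal and lobular hepatitis were graded 0 (absent) to 4 (most severe).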
# [6] = test system: Woodchuck hepatitis virus; assay: Antiviral activity against Woodchuck hepatitis virus infected in woodchuck assessed as reduction of viral antigen level in serum at 15 mg/kg, po qd measured on 12th week on 48 weeks study (reference value: 4.3 +/- 1.5 log10 ng/ml); format: functional
# [7] = test system: Woodchuck hepatitis virus; assay: Antiviral activity against Woodchuck hepatitis virus infected in woodchuck assessed as reduction of viral antigen level in serum at 15 mg/kg, po qd measured on 36th week on 48 weeks study (reference value: 3.8 +/- 1.3 log10 ng/ml); format: functional
# [8] = test system: Woodchuck hepatitis virus; assay: Antiviral activity against Woodchuck hepatitis virus infected in woodchuck assessed as reduction of viral antigen level in serum at 15 mg/kg, po qd for 48 weeks (reference value: 3.8 +/- 1.3 log10 ng/ml); format: functional
# [9] = test system: Woodchuck hepatitis virus; assay: Antiviral activity against Woodchuck hepatitis virus infected in woodchuck assessed as reduction of viral antigen level in serum at 15 mg/kg, po qd for 48 weeks measured on 60th week (reference value: 3.3 +/- 1.6 log10 ng/ml); format: functional
# [10] = test system: Woodchuck hepatitis virus; assay: Antiviral activity against Woodchuck hepatitis virus infected in woodchuck assessed as reduction of viral DNA replicative intermediate level per ug of total cell DNA at 15 mg/kg, po qd for 48 weeks (reference value: 995 +/- 736 pg); format: functional; procedure, shortened: as §1
# [11] = test system: Woodchuck hepatitis virus; assay: Antiviral activity against Woodchuck hepatitis virus infected in woodchuck assessed as reduction of viral DNA replicative intermediate level per ug of total cell DNA at 15 mg/kg, po qd for 48 weeks measured on 60th week (reference value: 979 pg); format: functional; procedure, shortened: as §1
# [12] = test system: Woodchuck hepatitis virus; assay: Antiviral activity against Woodchuck hepatitis virus infected in woodchuck assessed as reduction of viral RNA level per ug of total cell DNA at 15 mg/kg, po qd measured on 12th week on 48 weeks study (reference value: 46 +/- 25 pg); format: functional; procedure, shortened: as §1
# [13] = test system: Woodchuck hepatitis virus; assay: Antiviral activity against Woodchuck hepatitis virus infected in woodchuck assessed as reduction of viral RNA level per ug of total cell DNA at 15 mg/kg, po qd measured on 36th week on 48 weeks study (reference value: 33 +/- 21 pg); format: functional; procedure, shortened: as §1
# [14] = test system: Woodchuck hepatitis virus; assay: Antiviral activity against Woodchuck hepatitis virus infected in woodchuck assessed as reduction of viral RNA level per ug of total cell DNA at 15 mg/kg, po qd for 48 weeks (reference value: 34 +/- 20 pg); format: functional; procedure, shortened: as §1
# [15] = test system: Woodchuck hepatitis virus; assay: Antiviral activity against Woodchuck hepatitis virus infected in woodchuck assessed as reduction of viral RNA level per ug of total cell DNA at 15 mg/kg, po qd for 48 weeks measured on 60th week (reference value: 27 pg); format: functional; procedure, shortened: as §1
# [16] = test system: Woodchuck hepatitis virus; assay: Antiviral activity against Woodchuck hepatitis virus infected in woodchuck assessed as reduction of viral antigen positive hepatocytes at 15 mg/kg, po qd measured on 12th week on 48 weeks study (reference value: 55 +/- 32 %); format: functional, Hepatocyte; design: scale not given: the % may be the effect or the level left
# Procedure, shortened: (§4)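 Chronic WHV-carrier woodchucks, 5 per group, 15 mg/kg/day oral once daily for 48 weeks in liquid diet. Liver biopsies were taken at pretreatment, weeks 12, 36, 48 and week 60. Percentage of hepatocytes positive for WHcAg was given as group mean ± SD and compared with pretreatment and placebo.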
# [17] = test system: Woodchuck hepatitis virus; assay: Antiviral activity against Woodchuck hepatitis virus infected in woodchuck assessed as reduction of viral antigen positive hepatocytes at 15 mg/kg, po qd measured on 36th week on 48 weeks study (reference value: 41 +/- 25 %); format: functional, Hepatocyte; design: scale not given: the % may be the effect or the level left; procedure, shortened: as §4
# [18] = test system: Woodchuck hepatitis virus; assay: Antiviral activity against Woodchuck hepatitis virus infected in woodchuck assessed as reduction of viral antigen positive hepatocytes at 15 mg/kg, po qd for 48 weeks study (reference value: 35 +/- 27 %); format: functional, Hepatocyte; design: scale not given: the % may be the effect or the level left; procedure, shortened: as §4
# [19] = test system: Woodchuck hepatitis virus; assay: Antiviral activity against Woodchuck hepatitis virus infected in woodchuck assessed as reduction of viral antigen positive hepatocytes at 15 mg/kg, po qd for 48 weeks measured on 60th week (reference value: 26 %); format: functional, Hepatocyte; design: scale not given: the % may be the effect or the level left; procedure, shortened: as §4
# [20] = test system: Woodchuck hepatitis virus; assay: Antiviral activity against Woodchuck hepatitis virus infected in woodchuck assessed as frequency of hepatocytes expressing viral antigen at 15 mg/kg, po qd measured on 36th week on 48 weeks study; format: functional, Hepatocyte; procedure, shortened: as §2
# [21] = test system: Woodchuck hepatitis virus; assay: Antiviral activity against Woodchuck hepatitis virus infected in woodchuck assessed as frequency of hepatocytes expressing viral antigen at 15 mg/kg, po qd for 48 weeks; format: functional, Hepatocyte; procedure, shortened: as §2
# [22] = test system: Woodchuck hepatitis virus; assay: Antiviral activity against Woodchuck hepatitis virus infected in woodchuck assessed as absent of lesion in portal hepatitis at 15 mg/kg, po qd for 48 weeks; format: functional, organism-based; design: dose 15 mg/kg; procedure, shortened: as §3
# Marmota monax [23] = assay: Toxicity in Woodchuck hepatitis virus infected woodchuck assessed as change in body weight at 15 mg/kg, po qd for 48 weeks measured up to 60 weeks; format: organism-based; design: dose 15 mg/kg, route oral; conditions: in vivo
# Procedure, shortened: (§5)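 Chronic WHV-carrier woodchucks, 5 per group, were dosed orally once daily in liquid diet for 48 weeks, with a placebo diet-only group. Body weights were monitored. Complete blood counts were taken 2 weeks pretreatment, at weeks 12, 36 and 48 of treatment, and 12 weeks after withdrawal. Values were compared with placebo controls.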
# Marmota monax [24] = assay: Toxicity in Woodchuck hepatitis virus infected woodchuck assessed as effect on hematological parameters at 15 mg/kg, po qd for 48 weeks measured up to 60 weeks; format: organism-based; design: dose 15 mg/kg, route oral; conditions: in vivo; procedure, shortened: as §5
# Marmota monax [25] = assay: Toxicity in Woodchuck hepatitis virus infected woodchuck assessed as increase of liver sorbitol dehydrogenase activity at 15 mg/kg, po qd measured on 4 to 24 weeks on 48 week study; format: organism-based; design: dose 15 mg/kg, route oral; conditions: in vivo
# Procedure, shortened: (§6)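 Woodchucks chronically infected with WHV, 5 per group, received oral drug once daily in liquid diet for 48 weeks; placebo got diet only. Serum chemistry (GGT, ALP, ALT, AST, SDH, among others) was run 2 weeks pretreatment, at week 0, every other week to week 12, then monthly to week 48. Sampling continued at 2, 4, 6, 8 and 12 weeks post-treatment.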
# Marmota monax [26] = assay: Toxicity in Woodchuck hepatitis virus infected woodchuck assessed as increase of liver alanine aminotransferase activity at 15 mg/kg, po qd measured on 4 to 24 weeks on 48 week study; format: organism-based; design: dose 15 mg/kg, route oral; conditions: in vivo; procedure, shortened: as §6
# Marmota monax [27] = assay: Toxicity in Woodchuck hepatitis virus infected woodchuck assessed as increase of liver sorbitol dehydrogenase activity at 15 mg/kg, po qd measured on 28 to 48 weeks on 48 week study; format: organism-based; design: dose 15 mg/kg, route oral; conditions: in vivo; procedure, shortened: as §6
# Marmota monax [28] = assay: Toxicity in Woodchuck hepatitis virus infected woodchuck assessed as increase of serum gamma-glutamyltransferase activity at 15 mg/kg, po qd for 48 weeks; format: organism-based; design: dose 15 mg/kg, route oral; conditions: in vivo, 8064 h; procedure, shortened: as §6
# Marmota monax [29] = assay: Toxicity in Woodchuck hepatitis virus infected woodchuck assessed as increase of liver alanine aminotransferase activity at 15 mg/kg, po qd for 48 weeks; format: organism-based; design: dose 15 mg/kg, route oral; conditions: in vivo, 8064 h; procedure, shortened: as §6
# Marmota monax [30] = assay: Toxicity in Woodchuck hepatitis virus infected woodchuck assessed as increase of liver aspartate aminotransferase activity at 15 mg/kg, po qd for 48 weeks; format: organism-based; design: dose 15 mg/kg, route oral; conditions: in vivo, 8064 h; procedure, shortened: as §6
# Marmota monax [31] = assay: Toxicity in Woodchuck hepatitis virus infected woodchuck assessed as increase of liver alkaline phosphatase activity at 15 mg/kg, po qd for 48 weeks; format: organism-based; design: dose 15 mg/kg, route oral; conditions: in vivo, 8064 h; procedure, shortened: as §6
# [32] = test system: Woodchuck hepatitis virus; assay: Antiviral activity against Woodchuck hepatitis virus infected in woodchuck assessed as absent of lesion in lobular hepatitis at 15 mg/kg, po qd measured on 12th week on 48 weeks study; format: functional, organism-based; design: dose 15 mg/kg; procedure, shortened: as §3
SMILES,Activity [1],Activity [2],Activity [3],Activity [4],Activity [5],Activity [6],Activity [7],Activity [8],Activity [9],Activity [10],Activity [11],Activity [12],Activity [13],Activity [14],Activity [15],Activity [16],Activity [17],Activity [18],Activity [19],Activity [20],other results
Nc1nc(=O)n([C@@H]2CS[C@H](CO)O2)cc1F [EMTRICITABINE],644 pg,845 pg,2%,10%,Active,4.5 log10ng/ml,4.5 log10ng/ml,4.4 log10ng/ml,4.7 log10ng/ml,428 pg,1239 pg,42 pg,43 pg,35 pg,48 pg,47%,63%,40%,64%,10%,Activity [21]: 10%; Activity [22]: Active; Activity (Marmota monax [23]): Non-toxic; Activity (Marmota monax [24]): Non-toxic; Activity (Marmota monax [25]): Toxic; Activity (Marmota monax [26]): Toxic; Activity (Marmota monax [27]): Toxic; Activity (Marmota monax [28]): Toxic; Activity (Marmota monax [29]): Toxic; Activity (Marmota monax [30]): Toxic; Activity (Marmota monax [31]): Toxic
Nc1ccn([C@@H]2CS[C@H](CO)O2)c(=O)n1 [LAMIVUDINE],1133 pg,982 pg,1%,5%,Active,4.7 log10ng/ml,5.2 log10ng/ml,4.4 log10ng/ml,4.6 log10ng/ml,413 pg,1063 pg,39 pg,47 pg,33 pg,46 pg,39%,59%,36%,48%,5%,Activity [21]: 5%; Activity [32]: Active; Activity (Marmota monax [23]): Non-toxic; Activity (Marmota monax [24]): Non-toxic; Activity (Marmota monax [25]): Toxic; Activity (Marmota monax [26]): Toxic; Activity (Marmota monax [27]): Toxic; Activity (Marmota monax [28]): Toxic; Activity (Marmota monax [29]): Toxic; Activity (Marmota monax [30]): Toxic; Activity (Marmota monax [31]): Toxic
